We go through 13 compounds from ChEMBL document CHEMBL1687899, “Structure-activity relationships in nucleotide oligomerization domain 1 (Nod1) agonistic γ-glutamyldiaminopimelic acid derivatives” (J Med Chem, 2011).

The structures appear in SMILES notation.

For this assay, the target named is T1, Nucleotide-binding oligomerization domain-containing protein 1 (Homo sapiens, UniProt Q9Y239).
T1 sequence (Q9Y239 whole entry): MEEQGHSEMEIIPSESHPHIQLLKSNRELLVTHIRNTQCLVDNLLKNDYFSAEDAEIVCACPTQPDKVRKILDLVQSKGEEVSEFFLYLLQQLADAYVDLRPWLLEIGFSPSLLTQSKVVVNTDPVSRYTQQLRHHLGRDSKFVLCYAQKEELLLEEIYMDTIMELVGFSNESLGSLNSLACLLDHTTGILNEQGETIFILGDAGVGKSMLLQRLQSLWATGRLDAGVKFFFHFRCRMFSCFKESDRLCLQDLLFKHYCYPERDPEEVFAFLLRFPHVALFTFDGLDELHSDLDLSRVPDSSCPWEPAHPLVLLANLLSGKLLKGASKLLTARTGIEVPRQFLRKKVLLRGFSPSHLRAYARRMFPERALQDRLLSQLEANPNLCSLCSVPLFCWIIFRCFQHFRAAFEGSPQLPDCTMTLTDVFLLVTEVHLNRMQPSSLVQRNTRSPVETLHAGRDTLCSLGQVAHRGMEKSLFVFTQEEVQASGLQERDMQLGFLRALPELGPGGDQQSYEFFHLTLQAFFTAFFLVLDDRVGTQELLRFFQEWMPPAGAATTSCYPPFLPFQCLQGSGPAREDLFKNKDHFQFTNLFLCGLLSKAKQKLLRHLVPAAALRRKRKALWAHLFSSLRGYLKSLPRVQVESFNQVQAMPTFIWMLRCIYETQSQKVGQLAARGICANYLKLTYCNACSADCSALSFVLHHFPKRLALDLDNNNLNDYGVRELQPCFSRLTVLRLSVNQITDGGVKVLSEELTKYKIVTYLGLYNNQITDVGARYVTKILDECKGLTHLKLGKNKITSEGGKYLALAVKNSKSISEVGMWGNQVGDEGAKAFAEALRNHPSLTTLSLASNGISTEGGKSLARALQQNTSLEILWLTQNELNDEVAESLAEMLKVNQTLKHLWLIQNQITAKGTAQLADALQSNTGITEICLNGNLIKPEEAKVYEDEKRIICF
Description: Agonist activity at human NOD-1 expressed in human HEK293 cells assessed as NF-kappaB induction by spectrophotometric analysis. Format: functional, cell-based. An outline of the steps:
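HEK-Blue cells (HEK293 stably transfected with human Nod1 and an NF-κB/AP-1-inducible secreted alkaline phosphatase reporter) were kept in selection medium with zeocin and normocin. Cells at ~10^5 cells/mL were grown to confluency and then given graded compound concentrations. Supernatant sAP was read spectrophotometrically at 620 nm with an alkaline phosphatase-specific chromogen.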

As usually defined, the EC50 is the concentration giving half of the maximal effect. For the compound `CCCCCCCCCCCC(=O)N[C@H](CCC(=O)NC(CCCC1NC(N)=NC1=O)C(=O)O)C(=O)O` (stereo partly drawn), the EC50 came to 1.31 nM.
For `CCCCCCCCCCCNC(=O)[C@H](N)CCC(=O)NC(CCCC(N)C(=O)O)C(=O)O` (stereo partly drawn) the value was 0.826 nM.
Under `CCCCCCCCCCCSC(=O)[C@H](N)CCC(=O)NC(CCCC(N)C(=O)OCC)C(=O)OCC` (stereo partly drawn) stands 0.181 nM.
For `CCCCCCCCCCCC(=O)N[C@H](CCC(=O)N[C@@H](CCCCN)C(=O)O)C(=O)O` the value was 0.57 nM; for `CCCCCCCCCCCC(=O)N[C@H](CCC(=O)NC(CCCCC(=O)O)C(=O)O)C(=O)O` (stereo partly drawn), over 100 nM.
In the case of `CCCCCCCCCCCC(=O)N[C@H](CCC(=O)NCCCC[C@H](N)C(=O)O)C(=O)O`, the EC50 amounted to 0.96 nM.
For `CCCCCCCCCCCC(=O)N[C@H](CCC(=O)NC(CCCC(NC(=N)N)C(=O)O)C(=O)O)C(=O)O` (stereo partly drawn) the value was 0.622 nM; for `CCCCCCCCCCCC(=O)NC(CCCC(NC(=O)CC[C@@H](N)C(=O)O)C(=O)O)C(=O)O` (stereo partly drawn), 0.55 nM.
Under `CCCCCCCCCCCC(=O)NC(CCCC(NC(=O)CC[C@@H](NC(=O)CCCCCCCCCCC)C(=O)O)C(=O)O)C(=O)O` (stereo partly drawn) stands 0.58 nM.
For `CCCCCCCCCCCCN[C@H](CCC(=O)NC(CCCC(N)C(=O)O)C(=O)O)C(=O)O` (stereo partly drawn) the value was 0.023 nM; for `CCCCCCCCCCCOC(=O)CCCC(=O)NC(CCCC(N)C(=O)O)C(=O)O` (stereo not drawn), 0.39 nM; for `CCCCCCCCCCCC(=O)N[C@H](CCC(=O)NC(CCCC(N)C(=O)OCC)C(=O)OCC)C(=O)O` (stereo partly drawn), 0.145 nM.
For the compound `CCCCCCCCCCCCCCCCN(CCCCCCCCCCCCCCCC)[C@H](CCC(=O)NC(CCCC(N)C(=O)O)C(=O)O)C(=O)O` (stereo partly drawn), the EC50 was 0.12 nM.
